MC4R barr agon: MC4R agonists recruiting beta-arrestin, primary screen, cell-based, luminescence, agonist arm of biased-ligand search; Melanocortin receptor 4 (Homo sapiens), P32245; U2OS MC4R beta-arrestin complementation; percent of melanotan II response, DMSO zero; activation, % at 8.9 µM; 0.98% of 360,000 active;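 active = activation above a per-plate cutoff, the mean activation of sample wells on that plate plus 3 SD, cut at about 8% in these data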
Target sequence (P32245 whole entry, looked up): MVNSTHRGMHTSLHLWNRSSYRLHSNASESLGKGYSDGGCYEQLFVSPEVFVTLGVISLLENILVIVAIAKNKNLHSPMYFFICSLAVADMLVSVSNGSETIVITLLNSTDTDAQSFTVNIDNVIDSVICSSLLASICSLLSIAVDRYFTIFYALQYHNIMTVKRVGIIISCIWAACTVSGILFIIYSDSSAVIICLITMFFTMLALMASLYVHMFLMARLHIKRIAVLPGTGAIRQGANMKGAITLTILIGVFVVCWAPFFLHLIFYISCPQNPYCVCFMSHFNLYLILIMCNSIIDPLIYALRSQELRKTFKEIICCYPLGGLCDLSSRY
SMARCA2 activ: SMARCA2 (BRM) function activators, primary screen, cell-based, luminescence, high throughput | activation, % at 9.1 µM | 1% of 370,000 active | AID 652017, 2013 | MG213 cells, MMTV-luciferase reporter, dexamethasone, overnight; in the data active = activation above about 7.8%;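 note: 0% = vehicle wells and 100% = reference activator wells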
MC4R antag cAMP: MC4R antagonists of cAMP signaling, primary screen, cell-based, TR-FRET, antagonist arm of biased-ligand search. 0.48% of 360,000 active. Melanocortin receptor 4 (Homo sapiens), P32245. inhibition, % at 6.5 µM. AID 540295, 2011. MC4R-expressing cells, MTII-stimulated cAMP, LANCE TR-FRET;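 active = inhibition above its plate's cutoff, the mean of tested wells on that plate plus 3 SD, cut at about 29% in these data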;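 note: 0% = Melanotan II alone and 100% = Melanotan II plus saturating MCL0020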
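Material: U2OS-MC4R stable cell line | Reagent: Melanotan II challenge after compound preincubation | Doses: One concentration, 6.5 µM nominal | Incubation: 30-min compound preincubation, 1-h Melanotan II challenge, 1-h detection, room temperature | Signal: TR-FRET cAMP assay | Replicates: One well per compound, no replicates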
CFTR F508del cor: F508del CFTR correction, initial screen, CFBE line, single point. 0.36% of 350,000 active. AID 720511, 2013. CFBE cells, YFP halide quenching; stimulated with forskolin plus potentiator P3; % fluorescence drop versus neutral controls. activity (quench increase), % at 7.58 µM;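 active = mean added fluorescence quench of at least 8% versus neutral control, with both replicates also reaching 8%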;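 note: cells transiently co-express mutant CFTR-F508del with the halide-sensitive YFP; corrector assay measuring rescue of mutant channel to the surface after 24 h compound exposure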
SMARCA2 act conf: SMARCA2 (BRM) function activators, confirmation, cell-based, luminescence, triplicate | shares compounds with SMARCA2 activ | MG213 cells, MMTV-luciferase with dexamethasone, overnight; MG213 cells expressing E1A, Rb sequestered; DMSO wells 0%, reference activator 100% | activation, % at 9.1 µM | 30% of 3,500 active | AID 652260, 2013;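 active = activation above its plate's cutoff, the mean activation of tested wells plus 3 SD, cut at about 7.9% in these data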
VP16 Luc act: GAL4-VP16 luciferase reporter activation, counter-screen for SMARCA2 (BRM) activator project, cell-based, pG5luc, luminescence, high throughput; HEK293 GAL4-VP16 pG5luc reporter; scaled: DMSO wells 0%, SAHA wells 100%; activation, % at 9.1 µM; 41% of 3,500 active; shares compounds with SMARCA2 activ;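 active = activation above the solvent-only control well mean plus 3 SD, averaged across control plates, cut at about 5.2% in these data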
* hit, by the source's call; x = no result given. Only some compounds are listed: those with a hit (about 2.1% of all), similar ones and a draw of the others.

SMILES | MC4R barr agon | SMARCA2 activ | MC4R antag cAMP | CFTR F508del cor | SMARCA2 act conf | VP16 Luc act
O=C(/C=C/Nc1cccc(O)c1)c1ccccc1 | -1 | 8.1* | -9 | x | 6 | 8.1*
CCc1nnc(NC(=O)CSc2nc3c(cc2C#N)CCC3)s1 | -2 | 0 | 2 | x | x | x
O=C(NC(=S)N1CCc2ccccc21)c1ccccc1 | -3 | 8.5* | 2 | x | 2 | 1
Cc1ccc(NC(=O)C2C(C(=O)O)C3C=CC2C32CC2)cc1 (configuration not stated) | -1 | 9.8* | 1 | x | -1 | 2
Nc1ccc2nc(COc3ccccc3)[nH]c2c1 | -1 | 12* | 5 | 3 | 1 | 1
C[C@H](CO)N1C[C@H](C)[C@H](CN(C)Cc2ccc(C(F)(F)F)cc2)Oc2ccc(NC(=O)C3CCCCC3)cc2C1=O | x | x | x | -1 | x | x
CC(=O)Nc1ccc(-c2nc3c(C)cccc3[nH]2)cc1 | -1 | 13* | -5 | x | 20* | 17*
CN1CCCC1CCNc1ccc2oc3ccccc3c(=O)c2c1 (configuration not stated) | x | 4 | x | -1 | x | x
COCCNC(=O)C[C@@H]1CC[C@@H]2[C@H](COC[C@H](O)CN2C(=O)c2cc(Cl)cc(Cl)c2)O1 | x | x | x | 1 | x | x
Cc1cc(C(=O)Nc2nc3ccc(S(C)(=O)=O)cc3s2)c(C)o1 | 0 | 10* | 0 | -2 | 4 | 5.8*
COc1ccc(NC(=O)Nc2ccc3c(c2)C(=O)N([C@H](C)CO)C[C@@H](C)[C@@H](CN(C)Cc2ccc(C(=O)O)cc2)OCCCC[C@H](C)O3)cc1 | x | x | x | -2 | x | x
C/C(=N/NC(=O)c1ccco1)c1ccc(NC(=O)c2ccc(Br)o2)cc1 | -1 | 9.5* | 5 | -1 | 2 | 9.7*
CC(=O)N1CC2(C1)[C@H](c1ccc(-c3ccc(C#N)cc3)cc1)[C@H](CO)N2CCC(F)(F)F | x | x | x | 3 | x | x
Cc1ccc(Nc2nc(N)nc(CC#N)n2)cc1 | -2 | 12* | 4 | x | 8 | 6.6*
Cc1cccc2sc(NC(=O)c3ccc(OCC4CCCO4)cc3)nc12 (configuration not stated) | -1 | 12* | 14 | 1 | -2 | 3
O=C(CCCc1nc2ccccc2s1)Nc1nccs1 | -3 | -1 | -5 | x | x | x
CCCNC(=O)[C@@H]1[C@@H](CO)[C@@H]2Cn3c(ccc(-c4cccnc4)c3=O)[C@H]1N2C(=O)Nc1ccccc1 | x | x | x | -2 | x | x
O=C(C[C@H]1CC[C@@H](NC(=O)Cc2ccccn2)[C@@H](CO)O1)NCCc1ccncc1 | x | x | x | 1 | x | x
O=C(Cc1ccccc1)N[C@H]1CC[C@H](CC(=O)N2CCOCC2)O[C@@H]1CO | x | x | x | 1 | x | x
Cc1ccc(/C(C#N)=C\c2ccc(N3CCOCC3)o2)cc1 | 4 | 9.1* | 20 | -5 | 14* | 21*
CCSc1ccc(-c2ccc(C)cc2)nn1 | 0 | 13* | -4 | -5 | 14* | 9.5*
O=C(CSc1nnc(-c2ccncc2)n1CC1CCCO1)Nc1cccc(O)c1 (configuration not stated) | -2 | 8.3* | 2 | x | -1 | 0
O=C(Nc1ccc2c(c1)[C@@H]1C[C@H](CC(=O)N3CCc4ccccc4C3)O[C@@H](CO)[C@@H]1O2)C1CCOCC1 | x | x | x | 3 | x | x
O=C(COC(=O)c1ccccc1Nc1ccccc1)c1ccccc1 | 1 | -3 | 8 | x | x | x
CCc1ccc(NC(=O)C(=O)NCC2CCCO2)cc1 (configuration not stated) | 2 | 11* | 4 | 2 | 4 | 16*
SMILES | MC4R barr agon | SMARCA2 activ | MC4R antag cAMP | CFTR F508del cor | SMARCA2 act conf | VP16 Luc act
CC(=O)N1[C@H](C(=O)NC2CCC2)[C@@H](CO)[C@@H]2Cn3c(ccc(C4=CCCC4)c3=O)[C@@H]21 | x | x | x | 1 | x | x
Cc1cccc(NC(=O)/C(C#N)=C/c2cn(CC(=O)NCc3ccco3)c3ccccc23)c1C | 8 | -1 | 14 | x | x | x
CCNC(=O)[C@H]1[C@H](CO)[C@H]2Cn3c(ccc(/C=C/c4ccccc4)c3=O)[C@@H]1N2C(=O)C1CCCC1 | x | x | x | -1 | x | x
Cc1ccc2cccc(N=Cc3c(C)[nH]n(-c4ccccc4)c3=O)c2n1 | -7 | 14* | -3 | x | -13 | 8.1*
Cc1ccc(OCCC(=O)Nc2ccc(F)c(F)c2)cc1 | 0 | -3 | 5 | x | x | x
O=C(CSc1nnc(-c2cnccn2)n1-c1ccccc1)Nc1ccc2cn[nH]c2c1 | x | 8.7* | x | x | 3 | -1
C[C@H]1CCCCO[C@@H](CN(C)C(=O)C2CCCCC2)[C@@H](C)CN([C@@H](C)CO)C(=O)c2cc(NS(=O)(=O)c3cn(C)cn3)ccc2O1 | x | x | x | 1 | x | x
COc1ccc2c3c([nH]c2c1)[C@H](CO)N(C(=O)c1cccnc1)CC31CCN(C(=O)CN(C)C)CC1 | x | x | x | 1 | x | x
Cc1cccc(CN2C(=O)/C(=C\c3ccc(C(=O)NCCCN4CCN(C)CC4)cc3)Oc3ccccc32)c1 | 4 | 8.5* | 5 | 1 | 12* | -1
Cc1cc(Cl)c2oc(C(=O)NCC(C)(C)N3CCOCC3)c(C)c2c1 | -3 | 9.3* | 2 | 2 | 4 | 5.2*
CCSc1nnc(NC(=O)/C=C/c2ccco2)s1 | 2 | 10* | 1 | 2 | 6 | 7.8*
Cc1nc(NC(=O)/C=C/c2ccco2)sc1C | -2 | 10* | -15 | x | 7 | 7.6*
COc1ccc(C(=O)C=Cc2cccs2)c(O)c1 | 1 | 8.2* | -1 | -1 | 5 | 5.7*
Cc1ccc(-c2cc(-c3ccccc3Cl)[nH]n2)c(O)c1 | 1 | 8.6* | -1 | x | 4 | 11*
Cc1ccc(/C=C2\SC(=O)N(CCC(=O)N3CCN(C)CC3)C2=O)cc1 | -1 | 8.9* | -4 | -1 | 5 | 6.6*
C[C@H](CO)N1C[C@H](C)[C@H](CN(C)C(=O)CN(C)C)Oc2cc(C3=CCCCC3)ccc2S1(=O)=O | x | x | x | 2 | x | x
CN(C)CCN(C(=O)c1ccc2ccccc2c1)c1nc2cc3c(cc2s1)OCO3 | 0 | 11* | -5 | 4 | 1 | 1
O=C1c2[nH]nc(-c3ccccc3O)c2C(c2cccc(Cl)c2)N1Cc1ccco1 (configuration not stated) | 6 | -4 | -8 | x | x | x
Cc1noc(C)c1NC(=O)Nc1cccc2c1O[C@@H](CN(C)C(=O)Nc1ccc(F)cc1)[C@H](C)CN([C@@H](C)CO)C2=O | x | x | x | 0 | x | x
CCOc1ccccc1NC(=O)c1nc(S(=O)(=O)Cc2cccc(C)c2)ncc1Cl | -2 | 0 | 22 | 4 | x | x
O=C(O)c1ccccc1C(=O)NNc1cccc(Cl)n1 | 0 | 8.6* | -1 | 0 | -1 | 4

Source: PubChem BioAssay (several laboratories)
